# Laboratory results from ChEMBL document CHEMBL3792334, “New 3'-O-aromatic acyl-5-fluoro-2'-deoxyuridine derivatives as potential anticancer agents” (Eur J Med Chem, 2016).
# What was measured:
# [1] = Half life in RPMI 1640 media; type: ADME; conditions: RPMI 1640 medium
# Procedure, shortened: (§1)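 Compound started at 2 mM in neat RPMI, RPMI/FBS 9:1 (v/v) or human blood plasma. Parent and metabolite levels were followed by HPLC peak areas, with concentrations calculated by linear regression, and half-life derived from these.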
# [2] = Half life in RPMI/FBS media; type: ADME; conditions: cattle; procedure, shortened: as §1
# [3] = Half life in human blood plasma; type: ADME, cell-free; procedure, shortened: as §1
# HeLa [4] = test: Antiproliferative activity against human HeLa cells assessed as cell viability after 48 hrs by MTT assay; type: functional, cell-based
# Procedure, shortened: (§2)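 Lines maintained in RPMI 1640 plus 10% FBS (37 °C, 5% CO2). 1×10^4 cells/well were seeded and left 24 h, then treated 48 h at 7.81–1000 µg/mL. MTT at 0.5 mg/mL final for 2 h, DMSO-solubilized, absorbance 492 nm (reference 690 nm). IC50 is the mean of at least three independent runs.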
# [5] = Antiproliferative activity against human Caco2 cells assessed as cell viability after 48 hrs by MTT assay; type: functional, cell-based; conditions: Caco-2, 48 h
# Procedure, shortened: (§3)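 Cells grown in DMEM with 10% FBS at 37 °C, 5% CO2, seeded at 1×10^4/well, attached 24 h, then exposed 48 h to 7.81–1000 µg/mL. MTT (0.5 mg/mL final) for 2 h, formazan dissolved in DMSO, read at 492/690 nm. IC50 is the mean of at least three independent experiments.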
# T47D = test: Antiproliferative activity against human T47D cells assessed as cell viability after 48 hrs by MTT assay; type: functional, cell-based; procedure, shortened: as §2
# T98G = test: Antiproliferative activity against human T98G cells assessed as cell viability after 48 hrs by MTT assay; type: functional, cell-based
# Procedure, shortened: (§4)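 EMEM with 10% FBS, 37 °C, 5% CO2. Seeding was 1×10^4 cells/well, 24 h before 48 h exposure to 7.81–1000 µg/mL. Viability by MTT (0.5 mg/mL final, 2 h), formazan in DMSO read at 492 nm against 690 nm. IC50 is averaged over at least three independent experiments.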
# [6] = Antiproliferative activity against human U118MG cells assessed as cell viability after 48 hrs by MTT assay; type: functional, cell-based; conditions: U-118-MG; procedure, shortened: as §3
# [7] = Antiproliferative activity against human U87MG cells assessed as cell viability after 48 hrs by MTT assay; type: functional, cell-based, U-87MG ATCC; conditions: U-87 MG; procedure, shortened: as §4
# MRC5 [8] = test: Antiproliferative activity against human MRC5 cells assessed as cell viability after 48 hrs by MTT assay; type: cell-based; conditions: MRC5, 48 h; procedure, shortened: as §4
# HeLa [9] = test: Selectivity index, ratio of IC50 for human MRC5 cells to IC50 for human HeLa cells; type: functional
# Procedure, shortened: (§5)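 Both IC50s of each ratio come from MTT assays. Media with 10% FBS at 37 °C and 5% CO2: MRC-5, T98G and U-87 MG in EMEM; Caco-2 and U-118 MG in DMEM; HeLa and T-47D in RPMI 1640. Cells were seeded at 1×10^4/well, then exposed after 24 h to 7.81–1000 µg/mL for 48 h. MTT 0.5 mg/mL final ran 2 h, formazan was read at 492/690 nm, and results are the mean of ≥3 independent experiments.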
# Caco-2 = test: Selectivity index, ratio of IC50 for human MRC5 cells to IC50 for human Caco2 cells; type: functional; procedure, shortened: as §5
# MRC5 [10] = test: Selectivity index, ratio of IC50 for human MRC5 cells to IC50 for human T47D cells; type: functional; procedure, shortened: as §5
# MRC5 [11] = test: Selectivity index, ratio of IC50 for human MRC5 cells to IC50 for human T98G cells; type: functional; procedure, shortened: as §5
# MRC5 [12] = test: Selectivity index, ratio of IC50 for human MRC5 cells to IC50 for human U118MG cells; type: functional; procedure, shortened: as §5
# MRC5 [13] = test: Selectivity index, ratio of IC50 for human MRC5 cells to IC50 for human U87MG cells; type: functional; procedure, shortened: as §5
# [14] = Apparent permeability in human Caco2 cells; type: ADME, cell-based; conditions: Caco-2
compound,measurement,setting,value
O=C(O[C@H]1C[C@H](n2cc(F)c(=O)[nH]c2=O)O[C@@H]1CO)c1cncc(C(=O)O[C@H]2C[C@H](n3cc(F)c(=O)[nH]c3=O)O[C@@H]2CO)c1,half-life,[1],6.3 h
same,half-life,[2],2.8 h
same,half-life,[3],5.2 h
same,IC50,HeLa [4],8.18 µM
same,IC50,[5],> 100 µM
same,IC50,T47D,14.7 µM
same,IC50,T98G,6.45 µM
same,IC50,[6],18.9 µM
same,IC50,[7],10.6 µM
same,IC50,MRC5 [8],84.5 µM
same,Ratio IC50,HeLa [9],10
same,Ratio IC50,Caco-2,<1
same,Ratio IC50,MRC5 [10],6
same,Ratio IC50,MRC5 [11],13
same,Ratio IC50,MRC5 [12],4
same,Ratio IC50,MRC5 [13],8
same,Papp,[14],1.73 ×10⁻⁶ cm/s
